# Only some compounds are listed: those with a hit (about 2.4% of all), similar ones and a draw of the others.
# VIM-2 inh: blocks Pseudomonas aeruginosa VIM-2 metallo-beta-lactamase; purified VIM-2, nitrocefin hydrolysis, epi-absorbance fluorescence; AID 1527; inhibition, % at 5.6 µM; 290,000 compounds, 0.89% hits;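 active = inhibition above the mean of all tested compounds plus 3 SD, cutoff set per screening run, cut at about 7.5% in these data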;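 also: red hydrolysis product quenches plate fluorescence so inhibitors raise well fluorescence; 0% = enzyme with DMSO and 100% = DMSO without enzyme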
# HGIII-sPLA2 inh: Blocks human group III sPLA2 activity; Q9NZ20; QFRET BODIPY PC-A2 liposome hydrolysis, fluorescence; inhibition, % at 12.2 µM; 370,000 compounds, 0.56% hits;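 active = inhibition above mean plus 3 SD of compounds lying within the high and low control bounds, cut at about 19% in these data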;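 also: 0% = median of test compound wells and 100% = no enzyme DMSO wells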
# PfM18AAP inh-1: PfM18AAP enzyme inhibition | AID 1822 | recombinant PfM18AAP, H-Glu-NHMec fluorogenic cleavage | inhibition, % at 7.35 µM | 290,000 compounds, 1.2% hits;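 active = inhibition above the campaign mean inhibition over all tested compounds plus 3 SD, cut at about 28% in these data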;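 also: 0% = plate median of test compound wells and 100% = 2 mM ZnCl2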
# IMP-1 inhibitor: blocks Pseudomonas aeruginosa IMP-1 metallo-beta-lactamase; purified IMP-1, nitrocefin hydrolysis, epi-absorbance fluorescence; inhibition, % at 5.6 µM; 290,000 compounds, 0.45% hits; AID 1556;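 active = inhibition above the mean plus 3 SD of all compounds in the same screening run, cut at about 4.5% in these data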;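 also: 0% = IMP-1 with DMSO and 100% = DMSO wells lacking enzyme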
#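 System: Purified IMP-1 | Read-out basis: Percent enzyme inhibition | Controls: IMP-1 with DMSO as 0%, enzyme-free DMSO as 100% | Replicates: One well per compound | Doses: 5.6 µM nominal single concentration | Detection: Epi-absorbance fluorescence, 480 nm excitation, 530 nm emission | Incubation: 25 °C, 15 min preincubation, 25 min reaction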
# VIM-2 inh confirm: VIM-2 inhibition, confirmation assay; shares compounds with IMP-1 inhibitor; purified VIM-2 enzyme, nitrocefin absorbance; inhibition, % at 5.6 µM; 200 compounds, 73% hits; AID 1860; in the data active = inhibition above about 8%;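 also: 0% = enzyme with vehicle and 100% = no enzyme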
# TEM-1 inh 2: blocks E. coli TEM-1 beta-lactamase, VIM-2 IMP-1 counter-screen | inhibition, % at 5.6 µM | AID 2184 | nitrocefin absorbance inhibition | 200 compounds, 50% hits | shares compounds with IMP-1 inhibitor; in the data active = inhibition above about 0.66%
# Target sequence (P62593 whole entry, looked up): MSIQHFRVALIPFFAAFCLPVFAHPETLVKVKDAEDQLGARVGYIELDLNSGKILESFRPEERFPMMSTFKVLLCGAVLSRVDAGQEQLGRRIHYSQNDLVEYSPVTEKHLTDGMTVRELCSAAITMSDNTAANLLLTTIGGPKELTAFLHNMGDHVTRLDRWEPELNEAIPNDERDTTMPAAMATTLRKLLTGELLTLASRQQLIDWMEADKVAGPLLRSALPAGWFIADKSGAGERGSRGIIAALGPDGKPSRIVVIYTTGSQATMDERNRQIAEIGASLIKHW
# IMP-1 inh conf: confirmation of P. aeruginosa IMP-1 metallo-beta-lactamase inhibitors. shares compounds with IMP-1 inhibitor. purified IMP-1 enzyme, absorbance substrate hydrolysis. inhibition, % at 5.6 µM. 200 compounds, 60% hits. AID 2189; in the data active = inhibition above about 4.9%;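 also: 0% = enzyme with vehicle and 100% = vehicle without enzyme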
# PfM18AAP inh-2: PfM18AAP inhibition, confirmation; shares compounds with PfM18AAP inh-1; recombinant PfM18AAP, H-Glu-NHMec fluorogenic cleavage; inhibition, % at 7.35 µM; 2,400 compounds, 28% hits;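 active = mean inhibition over replicate wells above the hit cutoff set for the earlier primary screen, cut at about 29% in these data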;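 also: 0% = median of test compound wells and 100% = 2 mM ZnCl2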
# CTSL1 counter: counter-screen for PFM18AAP inhibitors: confirmation of human cathepsin L inhibitors; shares compounds with PfM18AAP inh-1; purified cathepsin L1, Z-Leu-Arg-MCA fluorescence; inhibition, % at 5.96 µM; 2,400 tested, under 10 active;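 active = average inhibition across replicates above the hit cutoff set in the earlier primary screen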;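 also: 0% = median of test compound wells and 100% = Z-Phe-Ala-diazomethylketone 1 µM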
# Target sequence (P07711 whole entry, looked up): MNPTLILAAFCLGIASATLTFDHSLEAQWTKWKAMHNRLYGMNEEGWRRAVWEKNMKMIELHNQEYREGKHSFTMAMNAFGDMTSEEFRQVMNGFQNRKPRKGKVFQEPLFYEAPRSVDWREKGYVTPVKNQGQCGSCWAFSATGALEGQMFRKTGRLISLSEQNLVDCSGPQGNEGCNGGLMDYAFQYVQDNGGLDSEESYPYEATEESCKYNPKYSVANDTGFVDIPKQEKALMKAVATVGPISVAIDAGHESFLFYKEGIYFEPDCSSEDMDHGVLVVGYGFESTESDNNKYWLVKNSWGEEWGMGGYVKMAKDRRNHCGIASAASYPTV
# Numbers without * were called inactive; · = not tested or not shown.
SMILES,VIM-2 inh,HGIII-sPLA2 inh,PfM18AAP inh-1,IMP-1 inhibitor,PfM18AAP inh-2,CTSL1 counter,others
Cc1cc(/C=N/Nc2ccc([N+](=O)[O-])cn2)c(C)n1-c1ccccc1,3,2,51*,0,-20,3,
Cc1cccc(NC(=O)c2c(C)nc3ccccn23)c1,0,-4,2,-1,·,·,
O=C1CSC(=S)N1/N=C/c1cccc(C(F)(F)F)c1,-2,3,40*,8.9*,-6,-4,
CCNC(=O)C1(C)CCCN(C(=O)c2oc3ccccc3c2C)C1 (centres undefined),·,1,·,·,·,·,
CCOC(=O)C(NC(=O)N(C)C)(Nc1sc(C)c(CC)c1C#N)C(F)(F)F (centres undefined),-6,7,49*,-2,1,-2,
CC(C(=O)OCC(=O)c1ccc([N+](=O)[O-])cc1)N1C(=O)C2C3CCC(C3)C2C1=O (centres undefined),2,-3,41*,0,-11,-1,
Cc1cc(NC(=O)CSc2nccn2-c2cccc(Cl)c2)no1,0,-6,0,-2,·,·,
S=C(NNC(=S)Nc1ccccc1)Nc1ccccc1,-7,-1,50*,-4,1,-1,
O=C(CCc1c[nH]c2ccccc12)OCc1ccc(Br)cc1,4,-78,3,-1,·,·,
O=C(NC(=S)Nc1ccccc1N1CCCCC1)c1ccco1,-2,6,1,2,·,·,
N/C(=N\OC(=O)/C=C/c1ccccc1)c1ccccn1,-2,-3,2,-2,·,·,
O=C(Nc1cccc(C(F)(F)F)c1)Nn1cnnc1,-1,-7,70*,-4,64*,0,
COCc1[nH]nc2c1C(c1cc(OC)c(O)c(OC)c1)C(C#N)=C(N)O2 (centres undefined),2,-1,38*,-2,-4,5,
CC(Oc1ccc2c(-c3ccccc3)cc(=O)oc2c1)C(=O)NCCN1CCOCC1 (centres undefined),0,0,0,-3,·,·,
Oc1ccc(-c2cn3ccccc3n2)cc1O,0,3,70*,-4,58*,-2,
CSc1nc(=S)c2[nH]c(=S)[nH]c2[nH]1,-2,2,46*,-1,40*,-3,
Cc1cc(F)ccc1S(=O)(=O)Nc1ccccc1C(=O)Nc1ncn[nH]1,-4,-17,49*,-5,48*,0,
CCC(NC(=O)c1ccc2c(ccn2Cc2cccc(-c3ccc(C(=O)O)cc3)c2)c1)c1ccccc1 (centres undefined),·,-27,·,·,·,·,
Cc1ccc(OCC(=O)Nn2cnnc2)c(Br)c1,-3,0,66*,2,57*,5,
C[n+]1cccc2ccc3c(c21)OC(N)=C(C#N)C3c1ccccc1 (centres undefined),3,2,10,-2,·,·,
CN1CCN(CC(=O)Nc2cc(S(=O)(=O)N3CCOCC3)ccc2Cl)CC1,·,-8,·,·,·,·,
CC(=O)c1ccc(OC(=O)CCc2nc3ccccc3s2)cc1,-1,-6,39*,-5,8,-43,
C[n+]1cccc(C2C(C#N)=C(N)Oc3c2ccc2ccccc32)c1 (centres undefined),3,-2,38*,0,-26,-6,
CCOc1ccc(N2C(=O)C(C)CNC2=S)cc1 (centres undefined),·,8,·,·,·,·,
O=S1(=O)c2c(cccc2N2CCSCC2)Oc2ccccc2CN1Cc1cn(Cc2ccc(C(F)(F)F)cc2)nn1,·,-11,·,·,·,·,
SMILES,VIM-2 inh,HGIII-sPLA2 inh,PfM18AAP inh-1,IMP-1 inhibitor,PfM18AAP inh-2,CTSL1 counter,others
CN1CCN(S(=O)(=O)c2ccc(-c3ccc(Cl)cc3)cc2)CC1,11*,-6,-1,42*,·,·,VIM-2 inh confirm=4;TEM-1 inh 2=-4;IMP-1 inh conf=-3
Cc1c(C(=O)O)cccc1-c1ccc(/C=N/n2cnnc2)o1,-1,6,35*,-3,-1,-3,
CCC(C)[C@H](NC(=O)N1CCCC1)C(=O)OC (some centres undefined),-2,3,-1,-2,·,·,
CC(=O)NC(=S)NNC(=O)COc1ccc(Br)cc1,-4,-6,13,-4,·,·,
COc1ccc(C(C)C)cc1S(=O)(=O)Nc1ccncc1,-2,-64,37*,-2,-58,-2,
COc1ccc(NC(=O)CCSc2nc(C)cs2)cc1,0,8,-5,1,·,·,
CC(=O)N(c1cccc(C)c1)C1SC(=O)N(c2ccccc2)C1=O (centres undefined),8.3*,-2,-11,12*,·,·,VIM-2 inh confirm=9.0*;TEM-1 inh 2=-5;IMP-1 inh conf=18*
CC(C)(C)N(Cc1cn(Cc2ccccc2)nn1)S(=O)(=O)c1ccc(N2CCCC2)cc1Br,·,6,·,·,·,·,
O=C(CSc1ncn[nH]1)Nc1nnc(-c2ccccc2)s1,-4,·,64*,-1,66*,2,
CC(C)C[C@H]1CN([C@@H](Cc2ccc(O)cc2)CN2CCC[C@H]2CN2C(=O)C(=O)NC[C@@H]2Cc2ccc(O)cc2)C(=O)C(=O)N1CCc1ccccc1,·,-19,·,·,·,·,
COc1ccc(CNCC(=O)Nc2cc(OC)cc(OC)c2)cc1,0,-2,-11,-1,·,·,
COc1ccc(OC)c(Nc2nc(-c3sc(NC(=O)C(C)(C)C)nc3C)cs2)c1,-2,-1,0,-2,·,·,
COc1cc(/C=N/Nc2nc(C)cc(=O)[nH]2)cc(OC)c1O,0,4,42*,0,17,0,
CCCS(=O)(=O)N1CCCC(C(=O)NC2CCCCC2)C1 (centres undefined),0,11,4,-1,·,·,
COc1cc(-c2ccc(NC(C)=O)c(OC)c2)ccc1NC(C)=O,-1,0,-17,-3,·,·,
O=C(O)C1Sc2[nH]c(=O)sc2C2c3ccc(O)cc3OC(=O)C12 (centres undefined),7.9*,-9,38*,8.6*,5,-7,VIM-2 inh confirm=5;TEM-1 inh 2=-5;IMP-1 inh conf=4
CC(C)(C)c1ccc(/C=N/Nc2nncn2N)cc1,-4,6,51*,-5,-18,-1,
CC(C)Cc1nnc(NC(=O)CSc2ncn[nH]2)s1,0,-4,38*,-2,40*,2,
Cc1ccc2[nH]cc(/C=C/c3cc[n+](C)cc3)c2c1,15*,-54,11,5.7*,·,·,VIM-2 inh confirm=15*;TEM-1 inh 2=5.1*;IMP-1 inh conf=5.9*
COc1ccc(OC)c(S(=O)(=O)Nc2cccc(O)c2)c1,·,-7,·,·,·,·,
CCCCn1nnnc1C(c1ccccc1)N1CCN(c2ccccn2)CC1 (centres undefined),·,-3,·,·,·,·,

# From PubChem
